Assay results pooled from the literature.
Each line is one published result; the experiments were not run side by side.
PBRM1 BD2: Protein polybromo-1, BD2 (PBRM1, Homo sapiens, UniProt Q86U86)
Abl1: Tyrosine-protein kinase ABL1 (Abl1, Mus musculus, UniProt P00520)
PBRM1 bromodomain: Protein polybromo-1, bromodomain (PBRM1, Homo sapiens, UniProt Q86U86)
BRD2 BD2: Bromodomain-containing protein 2, BD2 (BRD2, Homo sapiens, UniProt P25440)
BRD2 BD1: Bromodomain-containing protein 2, BD1 (BRD2, Homo sapiens, UniProt P25440)

SMILES	target	assay	setting	quantity	result
CCC(CC)CC1CCn2c1nc(=O)c1c(Cl)cccc12 (racemic)	PBRM1 BD2	thermal stability, DSF	100 µM	ΔTm	2.66 °C
Cc1cnc(NC2CCOCC2)nc1-n1cnc(C(=O)NC(CN)c2cc(F)cc(Cl)c2)c1 (centres unmarked)	Abl1	enzyme activity, inhibitor, radiometric	1 µM	remaining activity	99%
CC(C)(C)C/C=C1\CCn2c1nc(=O)c1c(Cl)cccc12	PBRM1 bromodomain	thermal stability, DSF	100 µM	ΔTm	7.06 °C
Cc1ccc(NC(=O)c2ccc(C)c(C(F)(F)F)c2)cc1C#Cc1nn(C2CCC(O)CC2)c2ncnc(N)c12 (centres unmarked)	Abl1	cell-free assay	10 µM	remaining signal	-2%
Cc1cc2c(cc1N1C(=O)c3cccc4c(Cl)ccc(c34)C1=O)n(C)c(=O)n2C	BRD2 BD2	thermal stability, DSF	10 µM	ΔTm	0.4 °C
CCC(/C=C1\CCn2c1nc(=O)c1cc(Cl)ccc12)CC	PBRM1 BD2	thermal stability, DSF	100 µM	ΔTm	0.47 °C
CCCOc1ccc(OC)c(F)c1C(=O)c1ccc(C(=O)N[C@@H]2CNC[C@H]2NC(=O)c2ccc3[nH]ncc3c2)cc1	Abl1	enzyme activity, inhibitor	10 µM	remaining activity	63%
CCC(/C=C1\CCn2c1nc(=O)c1c(Cl)c(Cl)ccc12)CC	PBRM1 bromodomain	thermal stability, DSF	100 µM	ΔTm	2.23 °C
COc1cc(NC(C)=O)c(Cl)cc1C(=O)Nc1nccs1	Muscarinic acetylcholine receptor M1 (CHRM1, Homo sapiens, UniProt P11229)	cell-free assay	10 µM	inhibition	2.6%
CCC(/C=C1\CCn2c1nc(=O)c1ccc(O)cc12)CC	PBRM1 bromodomain	thermal stability, DSF	100 µM	ΔTm	-0.42 °C
Oc1ccc(-c2nc(-c3ccncc3)c(-c3ccc(F)cc3)[nH]2)cc1	BRD2 BD1	thermal stability, DSF	10 µM	ΔTm	1.18 °C
Nc1ncnc2occ(-c3ccc(NC(=O)Nc4cc(C(F)(F)F)ccc4F)cc3)c12	Casein kinase I isoform alpha-like (CSNK1A1L, Homo sapiens, UniProt Q8N752)	cell-free assay	20 µM	remaining signal	39%
CN(C)C1CCN(CC#Cc2nn(C3CCCC3)c3nc(NCc4ccccc4)ncc23)C1 (centres unmarked)	Serine/threonine-protein kinase Sgk1 (SGK1, Homo sapiens, UniProt O00141)	enzyme activity, inhibitor, FRET	0.1 µM	inhibition	6%
CC/C=C1\CCn2c1nc(=O)c1c(Cl)cccc12	PBRM1 bromodomain	thermal stability, DSF	100 µM	ΔTm	5.03 °C
Cc1cnc(Nc2ccc(OCCN3CCCC3)cc2)nc1Nc1cccc(S(=O)(=O)NC(C)(C)C)c1	BRD2 BD1	thermal stability, DSF	10 µM	ΔTm	2.4 °C
CCC/C=C1\CCn2c1nc(=O)c1c(Cl)cccc12	PBRM1 bromodomain	thermal stability, DSF	100 µM	ΔTm	11 °C
C[S+]([O-])c1ccc(-c2nc(-c3ccncc3)c(-c3ccc(F)cc3)[nH]2)cc1 (centres unmarked)	Protein polybromo-1, BD1 (PBRM1, Homo sapiens, UniProt Q86U86)	thermal stability, DSF	10 µM	ΔTm	0.28 °C
CCCCCCN1CCCn2c1nc1c2c(=O)n(C)c(=O)n1C	Adenosine receptor A2b (ADORA2B, Homo sapiens, UniProt P29275)	ligand displacement, radioligand	10 µM, cell membranes	inhibition	9%
CC(C)(O)[C@H]1CC[C@H](Nc2ccc3ncc(-c4cccc(C(F)(F)F)c4)n3n2)CC1	Serine/threonine-protein kinase N3 (PKN3, Homo sapiens, UniProt Q6P5Z2)	enzyme activity, inhibitor	1 µM	remaining activity	40.2%
NS(=O)(=O)c1ccc(Nc2nc(-c3ccc(F)cc3)c3ccccc3n2)cc1	BRD2 BD2	binding, competition with immobilised ligand	1 µM	remaining binding	10%
O=[N+]([O-])OCC(CO[N+](=O)[O-])O[N+](=O)[O-]	Aldehyde dehydrogenase, mitochondrial (ALDH2, Homo sapiens, UniProt P05091)	enzyme activity, substrate	–	Km	~20 µM
CC(C)(C)c1ccc(NC(c2ccccc2)c2ccc3ccccc3c2O)cc1 (centres unmarked)	CAAX prenyl protease 2 (Homo sapiens, UniProt Q9Y256)	enzyme activity, inhibitor	10 µM	remaining activity	< 40%
Cc1ccc(C(=O)Nc2ccc(CN3CCN(C)CC3)c(C(F)(F)F)c2)cc1C#Cc1cnc2cccnn12	Receptor tyrosine-protein kinase erbB-3 (ERBB3, Homo sapiens, UniProt P21860)	enzyme activity, inhibitor	23.5 nM	remaining activity	82%
